From PubChem BioAssay
Unmarked numbers belong to inactive results. Activity calls are given as the source filed them.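 How the source made its calls, unless noted: active means fluorescence slope after compound addition differing from the mean of all tested samples at 99.7% confidence, mostly higher but some lower; inactive means the rest.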

target: Voltage-gated potassium channel subunit beta-2 (Rattus norvegicus) (UniProt P62483); assay: enhancers of rat Kvbeta2 NADPH turnover – biochemical, NADPH fluorescence, primary screen (AID 623;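 active means NADPH fluorescence slope more negative than the mean of all samples by about 3 SD, 99.7% confidence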;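 further: fluorescence intensity change per second fitted from 20 to 320 s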); settings: Recombinant KvBeta, NADPH fluorescence decrease slope, 10 min; at 10 µM; hits give low values
Sequence (P62483 whole entry, looked up): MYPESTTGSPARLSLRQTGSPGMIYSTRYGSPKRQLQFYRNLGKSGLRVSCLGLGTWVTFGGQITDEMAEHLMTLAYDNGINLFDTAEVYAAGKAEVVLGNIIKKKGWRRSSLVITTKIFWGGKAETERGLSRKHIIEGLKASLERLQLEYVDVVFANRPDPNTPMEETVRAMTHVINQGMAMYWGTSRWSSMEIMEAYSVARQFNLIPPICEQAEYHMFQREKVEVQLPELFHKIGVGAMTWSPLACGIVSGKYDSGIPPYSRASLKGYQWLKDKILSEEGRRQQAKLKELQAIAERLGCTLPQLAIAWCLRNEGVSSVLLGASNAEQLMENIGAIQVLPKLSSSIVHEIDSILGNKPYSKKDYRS

Row | SMILES | NADPH fluorescence slope
1 | CCCCCOc1ccccc1C(=O)NCCCC(=O)O | -0.000126
2 | Cc1cc(=O)oc(C)c1C(=O)Nc1ccc2nsnc2c1 | -2.8e-05
3 | CCOC(=O)NC1(C(F)(F)F)C(=O)NC(C)=C1C#N (stereo not drawn) | -0.000119
4 | CCc1cc(=O)oc2cc(C)c(CN3CCCC3)c(O)c12 | -0.000155
5 | Cc1cc(Nc2ccc3ccccc3c2)n2ncnc2n1 | -4.4e-05
6 | O=c1c2c3c(sc2n2cnnc2n1C1CCCCC1)CCC3 | -0.000131
7 | Cc1cccc(-n2ncc3c(NCCN4CCOCC4)ncnc32)c1 | -2.6e-05
8 | CCCCOC(=O)CSC1=C(C#N)C(c2ccc3c(c2)OCO3)CC(=O)N1 (stereo not drawn) | -8.3e-05
9 | COC(=O)CSCC(=O)Nc1cc2c(cc1C(C)=O)OCO2 | 1.5e-05
10 | Cc1c(C)[n+](=O)c2c(n1[O-])CCC2 | -2.3e-05
11 | CC1CCN(c2ncnc3c2cnn3Cc2ccc(Cl)cc2)CC1 | -1.7e-05
12 | Cc1cc(=O)oc(C)c1C(=O)n1nc(C)c2c1C[C@@H]1[C@H]2C1(C)C | -3.7e-05
13 | Cc1cc(=O)oc(C)c1C(=O)NC1CC(C)(C)NC(C)(C)C1 | -1.7e-05
14 | O=C(Oc1oc(-c2ccco2)nc1C=Nc1ccccc1)c1ccco1 | -3.8e-05
15 | Cn1c(=O)c2c(nc(NCCCO)n2Cc2cccc(C(F)(F)F)c2)n(C)c1=O | -6.8e-05
16 | Cc1ccc(Oc2nc3c(c(=O)n(Cc4ccccc4F)c(=O)n3C)n2C)cc1 | -3.8e-05
17 | N#Cc1c(N)n(CCOC(=O)c2ccc(Cl)cc2)c2nc3ccccc3nc12 | -7.1e-06
18 | CCCc1nnc(NC(=O)Nc2ccccc2OC)s1 | -4.1e-05
19 | O=C(C1=C(O)C(=O)N(CCCN2CCOCC2)C1c1ccccn1)c1cc2ccccc2o1 (stereo not drawn) | -0.000374 (active)
20 | COc1ccc(CCn2c(=N)c(C(=O)NCc3ccco3)cc3c(=O)n4ccccc4nc32)cc1OC | -2.1e-05

Row | SMILES | NADPH fluorescence slope
21 | O=C(c1ccccc1)n1c(=S)nc2ccccn21 | -3.2e-05
22 | CCc1nc2n[nH]c(N)c2c2c1CCCC2 | -5.3e-05
23 | O=c1c2ccccc2ncn1Cc1ccco1 | -3.2e-05
24 | O=C(O)c1cc2sccc2s1 | -2.7e-05
25 | CC(C)c1[nH]c(=O)c(C#N)c2c1CSC(C)(C)C2 | 3.3e-05
26 | CC1(C)Cc2c(c(N3CCOCC3)nc3snc(Br)c23)CO1 | -1.8e-05
27 | COc1ccc(C2C(C#N)=C(N)Oc3cc(C)n(CCN4CCOCC4)c(=O)c32)cc1OC (stereo not drawn) | -3.9e-05
28 | Cc1ccc(N2C(=O)CC3(CC4C=CC3C4)C2=O)cc1 (stereo not drawn) | -3.6e-05
29 | CCCc1cc(NCCN2CCOCC2)n2c(nc3ccccc32)c1C#N | 7.2e-06
30 | CCN(CC)CCCN1C(=O)C(=O)/C(=C(/O)c2ccc(OC)cc2)C1c1ccco1 (stereo not drawn) | -0.000107
31 | Cc1ccc(-n2ncc3c(NCCCOC(C)C)ncnc32)c(C)c1 | -4.3e-05
32 | O=C(COc1ccc(-c2nnc(N3CCCCC3)c3ccccc23)cc1)N1CCCCC1 | 2e-05
33 | CC(C(=O)N(C)C)N(C#N)c1nc(N(C)C)nc(N(C)C)n1 (stereo not drawn) | -5.1e-05
34 | CC(C(=O)NC(=O)NCc1ccccc1)N1C(=O)c2ccccc2C1=O (stereo not drawn) | -4.3e-05
35 | CCN(CC)CCN1C(=O)c2ccccc2NC1c1cc(OC)c(OC)c(OC)c1 (stereo not drawn) | -1.4e-05
36 | O=C(NCc1ccccc1)/C(=N\O)c1ccccc1 | -1.6e-05
37 | Cn1ncc2nc[nH]c(=O)c21 | -3.5e-05
38 | Clc1ccc(-n2ncc3c(NCc4ccco4)ncnc32)cc1 | -2.6e-05
39 | COC(=O)c1ccc(Cn2c(O)c(N=O)c3ccccc32)o1 | -7e-05

target: Muscarinic acetylcholine receptor M4 (Homo sapiens) (UniProt P08173); assay: M4-linked GIRK flux change, two-sided – cell-based, HEK293 M4/GIRK, thallium flux, BTC-AM, M4 allosteric agonist project, primary screen (AID 625); settings: at 10 µM, actives lie on both sides;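 further: thallium influx through GIRK channels coupled to M4 in HEK293 cells with BTC-AM dye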
Summary of the method: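 System: HEK293 cells with M4 receptor and GIRK channels | Incubation: Cells overnight at 37 °C, BTC-AM loading 1 h, reads 2 min total | Technique: Kinetic BTC-AM fluorescence sampled at 1 Hz, 10 s pre-addition baseline | Measure: Post-addition slope, 15–24 s, of baseline-normalized fluorescence | Control set: Carbachol positive, DMSO negative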

Muscarinic acetylcholine receptor M4 (Homo sapiens), sequence (P08173 whole entry, looked up): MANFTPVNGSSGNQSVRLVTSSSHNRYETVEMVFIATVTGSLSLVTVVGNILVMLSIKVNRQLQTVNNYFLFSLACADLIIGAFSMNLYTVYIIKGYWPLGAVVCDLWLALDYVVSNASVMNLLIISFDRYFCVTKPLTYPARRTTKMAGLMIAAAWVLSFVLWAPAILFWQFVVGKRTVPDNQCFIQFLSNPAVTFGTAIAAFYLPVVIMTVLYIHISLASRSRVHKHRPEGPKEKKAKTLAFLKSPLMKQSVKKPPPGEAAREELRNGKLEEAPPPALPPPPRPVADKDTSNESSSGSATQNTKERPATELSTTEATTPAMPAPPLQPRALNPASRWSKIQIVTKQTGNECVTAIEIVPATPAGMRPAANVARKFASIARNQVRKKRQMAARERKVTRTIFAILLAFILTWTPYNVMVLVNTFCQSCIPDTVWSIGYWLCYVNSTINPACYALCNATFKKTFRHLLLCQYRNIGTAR

Row | SMILES | fluorescence slope
40 | CCCCCOc1ccccc1C(=O)NCCCC(=O)O | 0.00541
41 | Cc1cc(=O)oc(C)c1C(=O)Nc1ccc2nsnc2c1 | 0.00564
42 | CCOC(=O)NC1(C(F)(F)F)C(=O)NC(C)=C1C#N (stereo not drawn) | 0.00503
43 | CCc1cc(=O)oc2cc(C)c(CN3CCCC3)c(O)c12 | 0.00438
44 | Cc1cc(Nc2ccc3ccccc3c2)n2ncnc2n1 | 0.00533
45 | O=c1c2c3c(sc2n2cnnc2n1C1CCCCC1)CCC3 | 0.00453
46 | Cc1cccc(-n2ncc3c(NCCN4CCOCC4)ncnc32)c1 | 0.00826
47 | CCCCOC(=O)CSC1=C(C#N)C(c2ccc3c(c2)OCO3)CC(=O)N1 (stereo not drawn) | 0.00598
48 | COC(=O)CSCC(=O)Nc1cc2c(cc1C(C)=O)OCO2 | 0.00475
49 | Cc1c(C)[n+](=O)c2c(n1[O-])CCC2 | 0.00544
50 | CC1CCN(c2ncnc3c2cnn3Cc2ccc(Cl)cc2)CC1 | 0.00585
51 | Cc1cc(=O)oc(C)c1C(=O)n1nc(C)c2c1C[C@@H]1[C@H]2C1(C)C | 0.00461
52 | Cc1cc(=O)oc(C)c1C(=O)NC1CC(C)(C)NC(C)(C)C1 | 0.00552
53 | O=C(Oc1oc(-c2ccco2)nc1C=Nc1ccccc1)c1ccco1 | 0.0053
54 | Cn1c(=O)c2c(nc(NCCCO)n2Cc2cccc(C(F)(F)F)c2)n(C)c1=O | 0.00722
55 | Cc1ccc(Oc2nc3c(c(=O)n(Cc4ccccc4F)c(=O)n3C)n2C)cc1 | 0.00827
56 | N#Cc1c(N)n(CCOC(=O)c2ccc(Cl)cc2)c2nc3ccccc3nc12 | 0.00595
57 | CCCc1nnc(NC(=O)Nc2ccccc2OC)s1 | 0.0109
58 | O=C(C1=C(O)C(=O)N(CCCN2CCOCC2)C1c1ccccn1)c1cc2ccccc2o1 (stereo not drawn) | 0.0054
59 | COc1ccc(CCn2c(=N)c(C(=O)NCc3ccco3)cc3c(=O)n4ccccc4nc32)cc1OC | 0.00335

Row | SMILES | fluorescence slope
60 | O=C(c1ccccc1)n1c(=S)nc2ccccn21 | 0.00539
61 | CCc1nc2n[nH]c(N)c2c2c1CCCC2 | 0.00476
62 | O=c1c2ccccc2ncn1Cc1ccco1 | 0.00462
63 | O=C(O)c1cc2sccc2s1 | 0.005
64 | CC(C)c1[nH]c(=O)c(C#N)c2c1CSC(C)(C)C2 | 0.0036
65 | CC1(C)Cc2c(c(N3CCOCC3)nc3snc(Br)c23)CO1 | 0.00473
66 | COc1ccc(C2C(C#N)=C(N)Oc3cc(C)n(CCN4CCOCC4)c(=O)c32)cc1OC (stereo not drawn) | 0.00521
67 | Cc1ccc(N2C(=O)CC3(CC4C=CC3C4)C2=O)cc1 (stereo not drawn) | 0.00482
68 | CCCc1cc(NCCN2CCOCC2)n2c(nc3ccccc32)c1C#N | 0.00729
69 | CCN(CC)CCCN1C(=O)C(=O)/C(=C(/O)c2ccc(OC)cc2)C1c1ccco1 (stereo not drawn) | 0.0055
70 | Cc1ccc(-n2ncc3c(NCCCOC(C)C)ncnc32)c(C)c1 | 0.00603
71 | O=C(COc1ccc(-c2nnc(N3CCCCC3)c3ccccc23)cc1)N1CCCCC1 | 0.00419
72 | CC(C(=O)N(C)C)N(C#N)c1nc(N(C)C)nc(N(C)C)n1 (stereo not drawn) | 0.00543
73 | CC(C(=O)NC(=O)NCc1ccccc1)N1C(=O)c2ccccc2C1=O (stereo not drawn) | 0.00457
74 | CCN(CC)CCN1C(=O)c2ccccc2NC1c1cc(OC)c(OC)c(OC)c1 (stereo not drawn) | 0.00441
75 | O=C(NCc1ccccc1)/C(=N\O)c1ccccc1 | 0.00503
76 | Cn1ncc2nc[nH]c(=O)c21 | 0.006
77 | Clc1ccc(-n2ncc3c(NCc4ccco4)ncnc32)cc1 | 0.00727
78 | COC(=O)c1ccc(Cn2c(O)c(N=O)c3ccccc32)o1 | 0.00432
